Some results are limits rather than exact numbers.

As usually defined, the Ki is a dissociation constant, usually derived from enzyme kinetics or from competition with a known ligand. The low end stands for higher affinity, the high end for lower affinity.

The target in experiment [1] is T1, D(1A) dopamine receptor (Rattus norvegicus, UniProt P18901). In words: Inhibition of [3H]SCH-23390 binding to rat striatal homogenate dopamine receptor D1. In a few lines:
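Pooled striatal membranes from male Sprague-Dawley rats (150-250 g), washed twice by homogenization/centrifugation (20000g, 10 min) in 50 mM Tris-HCl pH 7.4, final buffer adding 120 mM NaCl, 5 mM CaCl2, 1 mM MgCl2. Test agents at various concentrations compete with [3H]SCH 23390; triplicate, 37 °C for 20 min, rapid GF/B filtration, liquid scintillation counting.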

The target in experiment [2] is T2, D(2) dopamine receptor (Rattus norvegicus, UniProt P61169). Kind of experiment: Displacement of [3H]spiperone from rat striatal homogenate dopamine receptor D2. In a few lines: (§1)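 Striatum from male Sprague-Dawley rats (150-250 g), homogenized in ice-cold 50 mM Tris-HCl pH 7.4, centrifuged 20000g 10 min twice, resuspended in Tris buffer with 120 mM NaCl, 5 mM CaCl2, 1 mM MgCl2. Competition against [3H]spiperone (final approximately 0.3 nM), triplicate tubes, 37 °C 20 min, vacuum filtration over GF/B with ice-cold buffer rinses, scintillation counting.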
(In general: In a radioligand displacement assay an active substance lowers the binding of a labelled ligand.)

Experiment [3] concerns the target T1, D(1A) dopamine receptor. In words: In vitro affinity of compound towards dopamine (D1) receptor was determined by measuring their ability to displace [3H]SCH-23,390 from rat striatal homogenates.
The target of experiment [4] is T2, D(2) dopamine receptor. In words: In vitro affinity of compound towards Dopamine receptor D2 was determined by measuring their ability to displace [3H]spiperone from rat striatal homogenates. The method in brief:
as §1

T1 sequence (P18901 whole entry): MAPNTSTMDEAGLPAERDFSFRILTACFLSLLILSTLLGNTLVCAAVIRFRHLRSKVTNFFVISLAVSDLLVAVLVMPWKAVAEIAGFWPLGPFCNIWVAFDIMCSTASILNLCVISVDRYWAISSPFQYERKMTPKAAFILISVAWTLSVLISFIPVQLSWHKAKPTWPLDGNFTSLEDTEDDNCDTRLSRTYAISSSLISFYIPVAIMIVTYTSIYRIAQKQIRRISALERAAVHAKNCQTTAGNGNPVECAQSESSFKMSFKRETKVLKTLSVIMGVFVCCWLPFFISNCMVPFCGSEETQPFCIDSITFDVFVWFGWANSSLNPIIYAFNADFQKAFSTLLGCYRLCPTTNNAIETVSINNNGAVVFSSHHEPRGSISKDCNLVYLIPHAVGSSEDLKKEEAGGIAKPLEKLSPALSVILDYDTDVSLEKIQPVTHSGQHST
T2 sequence (P61169 whole entry): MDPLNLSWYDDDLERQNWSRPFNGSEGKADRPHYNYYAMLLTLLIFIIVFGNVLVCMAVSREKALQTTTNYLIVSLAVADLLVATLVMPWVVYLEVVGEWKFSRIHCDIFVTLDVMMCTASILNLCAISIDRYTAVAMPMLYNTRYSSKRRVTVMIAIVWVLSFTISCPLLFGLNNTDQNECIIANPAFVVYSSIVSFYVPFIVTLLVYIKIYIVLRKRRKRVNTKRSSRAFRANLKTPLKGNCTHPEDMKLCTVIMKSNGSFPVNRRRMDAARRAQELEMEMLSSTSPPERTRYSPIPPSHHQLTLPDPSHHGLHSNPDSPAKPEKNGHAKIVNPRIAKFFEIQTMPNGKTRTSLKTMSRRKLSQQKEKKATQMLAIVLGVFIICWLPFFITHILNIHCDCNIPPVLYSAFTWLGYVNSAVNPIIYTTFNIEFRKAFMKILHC

Turning to `COc1cc2c(cc1O)[C@H]1c3ccccc3CC[C@@H]1N(C)CC2`, the Ki amounted to 0.0236 µM at D(1A) dopamine receptor [1] and 2.48 µM at D(2) dopamine receptor [2].

Compound `CN1CCc2cc(Cl)c(O)cc2[C@H]2c3ccccc3CC[C@H]21` came in with a Ki at D(1A) dopamine receptor [1] of 0.898 µM. With `COc1cc2c(cc1O)[C@@H]1c3ccccc3CC[C@@H]1N(C)CC2`, the results for the Ki at D(1A) dopamine receptor [1] and on D(2) dopamine receptor [2] were 4.2 µM and > 100 µM, respectively. `COc1cc2c(cc1O)CCN(C)[C@H]1CCc3ccccc3[C@H]21`: the inhibition constant Ki on D(1A) dopamine receptor [1] was 1.66 µM; on D(2) dopamine receptor [2], 6.4 µM. With `CN1CCc2ccc(O)cc2[C@H]2c3ccccc3CC[C@@H]21`, the Ki on D(1A) dopamine receptor [1] amounted to 0.0726 µM; on D(2) dopamine receptor [2], 7.87 µM. `CN1CCc2cc(O)c(O)cc2[C@@H]2c3ccccc3CC[C@@H]21`: the Ki at D(1A) dopamine receptor [3] is 1.73 µM; at D(2) dopamine receptor [4] it was > 100 µM.

As to `COc1cc2c(cc1O)CCN(C)[C@H]1CCc3ccccc3[C@@H]21`, the Ki at D(1A) dopamine receptor [1] was 24.4 µM; at D(2) dopamine receptor [2] it was > 100 µM. In the case of `CN1CCc2cc(O)c(O)cc2[C@H]2c3ccccc3CC[C@@H]21`, the figures for the Ki at D(1A) dopamine receptor [3] and on D(2) dopamine receptor [4] were 0.068 µM and 2.41 µM, respectively. `CN1CCc2cc(Cl)c(O)cc2[C@@H]2c3ccccc3CC[C@@H]21` registered a Ki at D(1A) dopamine receptor [1] of 0.513 µM. This lies in the sub-micromolar range. Consider `Cc1cc2c(cc1O)[C@H]1c3ccccc3CC[C@@H]1N(C)CC2`, for which the Ki at D(1A) dopamine receptor [1] came to 0.0071 µM; at D(2) dopamine receptor [2], 1.51 µM. As to `CN1CCc2cc(Cl)c(O)cc2[C@@H]2c3ccccc3CC[C@H]21`, the Ki at D(1A) dopamine receptor [1] came to 0.531 µM. Consider `CN1CCc2cc(Cl)c(O)cc2[C@@H]2c3ccccc3CC[C@@H]21` (relative stereo), for which the affinity on D(1A) dopamine receptor [1] corresponds to a Ki of 0.474 µM.

`CN1CCc2cc(Cl)c(O)cc2C2c3ccccc3CCC21` (trans isomer) returned a Ki at D(1A) dopamine receptor [1] of 0.0033 µM. Compound `CN1CCc2cc(Cl)c(O)cc2[C@H]2c3ccccc3CC[C@@H]21` [ECOPIPAM] yielded a Ki at D(1A) dopamine receptor [1] of 0.0019 µM.
